Data as given in ChEMBL document CHEMBL2176978, “Fragment-based discovery of bromodomain inhibitors part 2: optimization of phenylisoxazole sulfonamides” (J Med Chem, 2012).
Values after ≈ are worked out from the molar mass of the structure shown.

Assays:
[1] = molecular target: Bromodomain-containing protein 2 (Homo sapiens, UniProt P25440); test: Inhibition of His6FLAG-tagged BRD2-BD12 expressed in Escherichia coli assessed as change in melting temperature at 100 uM by thermal shift assay
Procedure, shortened: (§1)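 Thermal melt: protein heated with or without 100 μM compound, at least duplicate; Sypro orange at 1:1000 in PBS with 10% glycerol; ramp 1 °C/min, fluorescence read every 0.5 °C; ΔTm reported.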

[2] = molecular target: Bromodomain-containing protein 3 (Homo sapiens, UniProt Q15059); test: Inhibition of His6FLAG-tagged BRD3-BD12 expressed in Escherichia coli assessed as change in melting temperature at 100 uM by thermal shift assay; procedure, shortened: as §1
[3] = Solubility of the compound at pH 5; format: physicochemical; conditions: buffer
[4] = molecular target: CREB-binding protein (Homo sapiens) (UniProt Q92793); test: Inhibition of His6FLAG-tagged CREBBP expressed in Escherichia coli assessed as change in melting temperature at 100 uM by thermal shift assay; procedure, shortened: as §1
[5] = Solubility of the compound at pH 7; format: physicochemical; conditions: buffer
[6] = molecular target: T1, ATPase family AAA domain-containing protein 2B (Homo sapiens) (UniProt Q9ULI0); test: Inhibition of His6FLAG-tagged ATD2B expressed in Escherichia coli assessed as change in melting temperature at 100 uM by thermal shift assay; procedure, shortened: as §1
T1 sequence (whole entry): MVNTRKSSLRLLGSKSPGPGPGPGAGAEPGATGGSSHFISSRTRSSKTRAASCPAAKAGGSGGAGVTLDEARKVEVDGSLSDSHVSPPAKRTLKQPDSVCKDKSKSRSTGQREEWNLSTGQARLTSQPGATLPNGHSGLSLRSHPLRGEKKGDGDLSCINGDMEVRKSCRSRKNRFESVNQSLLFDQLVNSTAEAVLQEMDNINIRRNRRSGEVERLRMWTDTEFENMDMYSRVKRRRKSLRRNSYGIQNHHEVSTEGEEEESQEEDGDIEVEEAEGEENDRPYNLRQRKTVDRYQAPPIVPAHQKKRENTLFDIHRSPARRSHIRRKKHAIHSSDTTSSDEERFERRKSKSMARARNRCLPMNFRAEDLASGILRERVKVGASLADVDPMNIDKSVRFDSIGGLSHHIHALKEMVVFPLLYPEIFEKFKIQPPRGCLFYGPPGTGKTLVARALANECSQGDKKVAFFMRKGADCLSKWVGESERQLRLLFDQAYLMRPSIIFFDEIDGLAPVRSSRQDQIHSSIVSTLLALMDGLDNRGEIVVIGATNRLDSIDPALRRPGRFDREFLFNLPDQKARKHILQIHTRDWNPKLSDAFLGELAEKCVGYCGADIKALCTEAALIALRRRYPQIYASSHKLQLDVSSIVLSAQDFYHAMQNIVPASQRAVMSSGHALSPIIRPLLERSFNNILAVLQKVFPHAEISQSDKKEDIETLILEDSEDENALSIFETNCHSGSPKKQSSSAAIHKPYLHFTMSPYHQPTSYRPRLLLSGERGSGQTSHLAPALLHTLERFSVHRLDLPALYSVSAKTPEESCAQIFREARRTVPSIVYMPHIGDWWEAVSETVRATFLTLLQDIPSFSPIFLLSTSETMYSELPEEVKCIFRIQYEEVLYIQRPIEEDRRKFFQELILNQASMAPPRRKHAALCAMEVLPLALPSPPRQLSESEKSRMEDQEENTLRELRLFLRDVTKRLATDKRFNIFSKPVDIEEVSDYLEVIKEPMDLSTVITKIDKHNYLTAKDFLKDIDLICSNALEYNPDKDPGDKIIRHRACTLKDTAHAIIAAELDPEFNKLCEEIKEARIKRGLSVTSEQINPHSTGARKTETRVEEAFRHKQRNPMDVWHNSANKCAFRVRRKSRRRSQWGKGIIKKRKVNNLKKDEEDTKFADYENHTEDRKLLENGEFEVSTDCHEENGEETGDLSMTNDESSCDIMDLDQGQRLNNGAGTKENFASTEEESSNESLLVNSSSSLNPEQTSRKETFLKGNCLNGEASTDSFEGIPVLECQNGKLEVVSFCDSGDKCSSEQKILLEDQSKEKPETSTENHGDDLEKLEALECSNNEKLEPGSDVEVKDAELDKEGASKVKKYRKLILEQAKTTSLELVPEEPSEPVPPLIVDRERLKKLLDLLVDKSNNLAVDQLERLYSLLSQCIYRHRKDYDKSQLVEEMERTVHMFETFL

[7] = molecular target: Bromodomain-containing protein 4 (Homo sapiens, UniProt O60885); test: Inhibition of His6FLAG-tagged BRD4-BD12 expressed in Escherichia coli assessed as change in melting temperature at 100 uM by thermal shift assay; procedure, shortened: as §1

Sequence of Bromodomain-containing protein 2 (P25440 whole entry, looked up): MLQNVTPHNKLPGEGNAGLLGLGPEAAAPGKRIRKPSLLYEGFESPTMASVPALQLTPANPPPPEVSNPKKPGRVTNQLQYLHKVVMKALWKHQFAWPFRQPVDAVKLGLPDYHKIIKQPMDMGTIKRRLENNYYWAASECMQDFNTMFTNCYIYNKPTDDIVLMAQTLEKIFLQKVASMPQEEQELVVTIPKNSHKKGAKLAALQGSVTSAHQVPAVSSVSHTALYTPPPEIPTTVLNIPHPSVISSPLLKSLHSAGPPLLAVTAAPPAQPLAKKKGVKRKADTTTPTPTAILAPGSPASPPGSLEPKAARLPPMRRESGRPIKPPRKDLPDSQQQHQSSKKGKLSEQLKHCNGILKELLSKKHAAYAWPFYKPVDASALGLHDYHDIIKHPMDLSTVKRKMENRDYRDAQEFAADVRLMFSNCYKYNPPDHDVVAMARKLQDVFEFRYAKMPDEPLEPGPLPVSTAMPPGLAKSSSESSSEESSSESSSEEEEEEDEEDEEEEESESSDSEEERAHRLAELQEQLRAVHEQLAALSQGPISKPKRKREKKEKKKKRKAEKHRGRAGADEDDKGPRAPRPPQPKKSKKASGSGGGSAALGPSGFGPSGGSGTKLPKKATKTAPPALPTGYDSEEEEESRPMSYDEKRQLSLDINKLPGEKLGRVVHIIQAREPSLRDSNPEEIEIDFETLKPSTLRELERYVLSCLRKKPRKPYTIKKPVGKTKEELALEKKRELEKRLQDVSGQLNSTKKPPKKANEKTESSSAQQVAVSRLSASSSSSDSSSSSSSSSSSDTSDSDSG
Sequence of CREB-binding protein (Homo sapiens) (Q92793 2-2442 limits assumed): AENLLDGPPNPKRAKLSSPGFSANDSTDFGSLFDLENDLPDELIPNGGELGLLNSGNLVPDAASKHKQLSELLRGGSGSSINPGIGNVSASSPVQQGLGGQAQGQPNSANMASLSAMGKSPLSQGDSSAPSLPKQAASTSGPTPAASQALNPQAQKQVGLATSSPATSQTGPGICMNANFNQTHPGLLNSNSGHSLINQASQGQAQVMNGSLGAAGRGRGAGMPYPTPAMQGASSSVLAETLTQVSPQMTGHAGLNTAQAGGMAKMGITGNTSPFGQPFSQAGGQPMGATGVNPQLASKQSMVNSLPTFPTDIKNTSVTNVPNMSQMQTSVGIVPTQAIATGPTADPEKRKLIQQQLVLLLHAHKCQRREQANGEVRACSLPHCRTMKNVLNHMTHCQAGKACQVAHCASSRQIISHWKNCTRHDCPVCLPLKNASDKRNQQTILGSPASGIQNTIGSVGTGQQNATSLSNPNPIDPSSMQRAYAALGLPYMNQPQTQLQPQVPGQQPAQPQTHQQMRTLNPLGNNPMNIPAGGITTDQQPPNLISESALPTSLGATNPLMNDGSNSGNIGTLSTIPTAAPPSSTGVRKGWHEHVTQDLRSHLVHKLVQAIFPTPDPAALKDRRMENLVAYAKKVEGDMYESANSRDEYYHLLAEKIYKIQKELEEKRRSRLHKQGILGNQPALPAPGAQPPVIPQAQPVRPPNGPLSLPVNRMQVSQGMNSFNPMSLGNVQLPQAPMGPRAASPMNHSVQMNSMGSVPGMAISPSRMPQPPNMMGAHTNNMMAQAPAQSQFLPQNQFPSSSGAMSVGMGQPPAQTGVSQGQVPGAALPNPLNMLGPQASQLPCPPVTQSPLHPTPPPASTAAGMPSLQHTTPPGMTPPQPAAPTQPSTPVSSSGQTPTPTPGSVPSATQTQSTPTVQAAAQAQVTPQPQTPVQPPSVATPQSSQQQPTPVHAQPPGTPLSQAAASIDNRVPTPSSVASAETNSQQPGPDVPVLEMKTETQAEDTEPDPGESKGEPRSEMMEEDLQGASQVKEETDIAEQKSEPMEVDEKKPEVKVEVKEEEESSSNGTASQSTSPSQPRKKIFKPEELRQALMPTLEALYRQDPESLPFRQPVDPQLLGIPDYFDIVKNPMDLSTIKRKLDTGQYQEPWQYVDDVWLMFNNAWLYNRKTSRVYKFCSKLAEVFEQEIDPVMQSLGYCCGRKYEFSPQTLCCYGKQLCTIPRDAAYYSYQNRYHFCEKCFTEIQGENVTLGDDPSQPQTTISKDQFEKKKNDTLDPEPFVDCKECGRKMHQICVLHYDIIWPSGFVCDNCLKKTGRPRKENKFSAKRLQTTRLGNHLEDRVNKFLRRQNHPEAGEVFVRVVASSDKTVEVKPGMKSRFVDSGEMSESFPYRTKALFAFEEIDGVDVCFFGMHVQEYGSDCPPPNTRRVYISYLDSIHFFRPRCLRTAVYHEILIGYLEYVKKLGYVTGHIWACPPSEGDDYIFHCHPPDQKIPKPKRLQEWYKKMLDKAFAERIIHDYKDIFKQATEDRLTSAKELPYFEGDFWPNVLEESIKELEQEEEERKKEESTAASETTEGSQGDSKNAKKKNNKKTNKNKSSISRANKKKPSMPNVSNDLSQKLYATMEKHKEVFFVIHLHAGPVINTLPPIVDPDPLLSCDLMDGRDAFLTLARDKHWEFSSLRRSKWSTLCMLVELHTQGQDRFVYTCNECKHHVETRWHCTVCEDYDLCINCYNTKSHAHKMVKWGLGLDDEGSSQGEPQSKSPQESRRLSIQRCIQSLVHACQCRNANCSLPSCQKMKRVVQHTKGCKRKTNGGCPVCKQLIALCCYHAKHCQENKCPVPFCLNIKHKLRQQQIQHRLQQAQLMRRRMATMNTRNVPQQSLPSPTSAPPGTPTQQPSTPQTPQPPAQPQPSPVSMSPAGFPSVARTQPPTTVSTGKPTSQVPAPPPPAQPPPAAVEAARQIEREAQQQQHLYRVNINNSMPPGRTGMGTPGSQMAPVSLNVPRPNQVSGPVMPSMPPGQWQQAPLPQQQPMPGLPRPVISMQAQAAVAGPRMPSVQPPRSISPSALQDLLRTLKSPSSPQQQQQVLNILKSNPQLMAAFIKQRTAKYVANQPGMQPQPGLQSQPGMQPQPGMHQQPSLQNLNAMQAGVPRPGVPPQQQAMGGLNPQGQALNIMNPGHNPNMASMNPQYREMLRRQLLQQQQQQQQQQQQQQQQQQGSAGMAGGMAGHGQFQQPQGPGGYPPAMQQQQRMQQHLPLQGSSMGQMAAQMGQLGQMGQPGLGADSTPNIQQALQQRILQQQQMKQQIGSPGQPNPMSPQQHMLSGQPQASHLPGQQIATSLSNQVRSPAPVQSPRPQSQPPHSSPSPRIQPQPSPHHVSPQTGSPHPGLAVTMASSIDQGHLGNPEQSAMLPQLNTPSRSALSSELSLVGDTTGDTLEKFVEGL
Sequence of Bromodomain-containing protein 3 (Q15059 2-726 limits assumed): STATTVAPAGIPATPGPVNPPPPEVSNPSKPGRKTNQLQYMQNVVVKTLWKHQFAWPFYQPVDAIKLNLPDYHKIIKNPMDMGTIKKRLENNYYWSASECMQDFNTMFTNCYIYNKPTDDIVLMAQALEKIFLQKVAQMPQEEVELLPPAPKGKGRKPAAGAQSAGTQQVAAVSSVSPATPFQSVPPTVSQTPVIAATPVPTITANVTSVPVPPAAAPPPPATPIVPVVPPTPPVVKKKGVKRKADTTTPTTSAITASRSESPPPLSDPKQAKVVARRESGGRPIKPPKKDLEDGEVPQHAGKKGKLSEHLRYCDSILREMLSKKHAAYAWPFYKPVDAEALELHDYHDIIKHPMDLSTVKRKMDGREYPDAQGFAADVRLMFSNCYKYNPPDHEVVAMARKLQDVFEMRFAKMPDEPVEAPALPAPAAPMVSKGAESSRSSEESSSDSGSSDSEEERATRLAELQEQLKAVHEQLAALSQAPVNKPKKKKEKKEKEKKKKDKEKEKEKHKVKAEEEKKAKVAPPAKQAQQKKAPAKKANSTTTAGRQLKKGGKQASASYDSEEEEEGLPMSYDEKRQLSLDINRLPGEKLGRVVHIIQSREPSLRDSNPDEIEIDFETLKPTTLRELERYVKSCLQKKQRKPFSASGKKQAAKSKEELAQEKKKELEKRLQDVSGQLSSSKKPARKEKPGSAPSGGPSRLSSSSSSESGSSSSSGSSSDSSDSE

Row | SMILES | ΔTm [1] [°C] | ΔTm [2] [°C] | solubility [3] [µg/mL] | ΔTm [4] [°C] | solubility [5] [µg/mL] | ΔTm [6] [°C] | ΔTm [7] [°C]
1 | Cc1noc(C)c1-c1ccc(OCCCN2CCOCC2)c(S(=O)(=O)NC2CCCC2)c1 | 2 | 2 | 1120 (≈ 2430 µM) | 1.5 | 210 (≈ 453 µM) | < 1 | 5
2 | Cc1ccc(-c2c(C)noc2C)cc1S(=O)(=O)NC1CCCC1 | 2 | 2 | < 1 | < 1 | < 1 | < 1 | 5
